Shown is part of a subset that was picked to be rich in hits.
Candida biofilm = kills Candida albicans biofilms. C. albicans biofilm + clotrimazole, Alamar Blue. 85,000 tested, 0.14% active. AID 834. inhibition, % at 6 µM;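 active means inhibition above 20%; inactive means inhibition below 20%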;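 further: preformed 24 hr biofilms exposed to compound for 48 hr; 0% = biofilm without compound and 100% = blank killed by clotrimazole plus chlorhexidine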
MMP13 inh = inhibitors of human MMP13; MMP-13 fTHP FRET cleavage, Mca fluorescence; AID 570; 65,000 tested, 0.07% active; inhibition, % at 4 µM;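 active means inhibition above the mean of compound-free control plate wells plus 3 SD, cut at about 14% in these data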;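 further: 0% = DMSO wells and 100% = wells with reference MMP-13 inhibitor after basal subtraction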
hDAT+cocaine = modulates human dopamine transporter uptake under cocaine; Q01959; LLC-PK1 hDAT cells, [14C]-dopamine uptake with cocaine IC80; actives deviate in either direction; 110,000 tested, 1.3% active; B-score at 10 µM;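 active means Z score or B-score, a plate-position-corrected score, falls beyond the plate's 99.7% confidence bounds, in either direction; inactive means both scores lie inside the 99.7% bounds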;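 further: scored against the spread of the other compound wells on the same plate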
D1 allo mod = allosteric modulators of human D1 dopamine receptor; P21728; HEK293 D1, CRE-luciferase, dopamine EC30 potentiation; actives deviate in either direction; B-score at 10 µM; 58,000 tested, 5.9% active; AID 641;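 active means luminescence count or its row- and column-corrected plate score outside the 99.7% band of the plate's sample wells, on either side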
Target sequence (P21728 whole entry, looked up): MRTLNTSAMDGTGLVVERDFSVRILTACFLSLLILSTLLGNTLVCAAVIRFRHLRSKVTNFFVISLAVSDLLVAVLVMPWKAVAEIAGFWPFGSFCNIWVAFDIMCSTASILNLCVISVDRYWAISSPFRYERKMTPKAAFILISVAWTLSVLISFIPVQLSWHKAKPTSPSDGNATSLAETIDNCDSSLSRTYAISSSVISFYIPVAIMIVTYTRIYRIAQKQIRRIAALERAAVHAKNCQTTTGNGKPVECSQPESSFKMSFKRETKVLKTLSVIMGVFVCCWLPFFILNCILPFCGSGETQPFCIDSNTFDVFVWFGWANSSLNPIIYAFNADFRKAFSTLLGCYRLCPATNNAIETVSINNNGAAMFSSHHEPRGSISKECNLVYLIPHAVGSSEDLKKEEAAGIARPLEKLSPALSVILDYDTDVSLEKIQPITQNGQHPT
AP complement = orthogonal test for alternative complement pathway inhibitors; AID 1235; Human serum alternative complement pathway, LPS-coated ELISA, C3 deposition; tested in compound mixtures; 62,000 tested, 0.08% active; inhibition, % at 5 µM;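 active means inhibition above 30% in each of the two pooled mixtures holding the compound, so the lower value exceeds 30%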;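 further: 0% = serum in Mg-EGTA without compound and 100% = EDTA serum blank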
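Test system: human serum complement alternative pathway, C3 deposition onto LPS / Medium: Mg2+-EGTA GVB++ buffer containing human serum at 1:15 dilution / Probe or stimulus: Plate-bound LPS / Times: 1 h at 37 °C / Signal: ELISA with HRP anti-human C3 antibody, TMB substrate, absorbance 450 nm / Measure: percent inhibition / Repeats: two pool placements per compound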
D1 mod confirm = confirmation of human D1 dopamine receptor allosteric modulators | shares compounds with D1 allo mod | luminescence at 10 µM | HEK293 D1 CRE-luciferase, dopamine EC30 potentiation; stronger effect = higher value | 2,200 tested, 88% active;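 active means luminescence in either of two replicates above the same-plate mean plus 3 SD of the low-dose dopamine control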
D1 ag no DA = D1 (human) signaling in absence of dopamine. 1,900 tested, 0.8% active. HEK293 D1 CRE-luciferase, luminescence, no dopamine; stronger effect = higher value. shares compounds with D1 allo mod. AID 646. luminescence at 10 µM; in the data active means luminescence above about 3900
Isoprot counter = isoproterenol response counter-screen activity for D1 modulators. HEK293 D1 CRE-luciferase, isoproterenol EC30 counter-screen; stronger effect = higher value. shares compounds with D1 allo mod. luminescence at 10 µM. AID 647. 2,200 tested, 63% active;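 active means luminescence in either replicate above plate mean of wells with a partly effective reference agonist dose plus 3 SD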;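 further: isoproterenol raises cAMP through native beta-adrenoceptor Gs so signal bypasses D1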
* marks the source's active call; other numbers are inactive results; nt = not tested or not shown.

SMILES	Candida biofilm	MMP13 inh	hDAT+cocaine	D1 allo mod	AP complement	D1 mod confirm	D1 ag no DA	Isoprot counter
Fc1cccc(Cl)c1-c1nnc2ccc(N3CCOCC3)nn12	11	0	-0.64	16*	8	10924*	1424	4744*
CCCC(=O)OCC(=O)Nc1cc(C(C)(C)C)nn1-c1ccccc1	5	6	-1.2	4.7*	-15	6968*	nt	2344
CCn1c(SCC(=O)OCc2ccccc2)nc2c1c(=O)n(C)c(=O)n2C	4	-5	0.42	3.9*	-3	5976	1308	2740
O=c1cc(-c2ccccc2)c2c([nH]1)CCCC2	6	-4	-0.37	5.3*	-3	7876*	1792	2596
CCOCCCn1c(=NC(=O)c2cccnc2)c(C(=O)OCC)cc2c(=O)n3ccccc3nc21	4	-382	0.38	3.3*	16	10440*	1560	3780*
C=CCc1c(C)nc(SC)nc1Nc1ccc(C(=O)O)cc1	2	4	0.055	8.2*	13	11532*	nt	2576
O=c1c2c(-c3ccccc3)csc2nc2n1CCC2	3	3	1.6	0.1	-16	nt	nt	nt
COC(=O)CSc1nc2c(c(=O)[nH]c(=O)n2C)n1CCC(C)C	9	1	-1.1	5.2*	nt	12872*	1692	3720*
Cc1nc2sc3c(c2c(=O)[nH]1)CCC3	6	0	-0.47	3.1*	1	11308*	1476	2944
COc1cc(O)c(C(C)=O)c(CC(=O)O)c1	nt	nt	-0.74	nt	nt	nt	nt	nt
CCOc1nc(NCc2ccco2)nc(Nc2ccc(OC)cc2)n1	2	-3	0.6	4.5*	9	10436*	1588	3888*
O=C(OC1CCCCC1)c1ccc2c(c1)C1C=CCC1C(C(=O)O)N2 (stereo unspecified)	nt	1	nt	nt	-5	nt	nt	nt
O=C(Nc1ccccc1Oc1ccccc1)c1cnccn1	9	1	-0.76	4.1*	7	9216*	1488	2808
O=C(NC1CC1)C1CCN(c2ncnc3c2sc2cccc(F)c23)CC1	nt	nt	1.1	nt	nt	nt	nt	nt
COc1ccc2[nH]c(=O)c(NC(N)=S)nc2c1	nt	nt	1.2	nt	nt	nt	nt	nt
c1ccc(Oc2nc(NCc3ccco3)nc(NCc3ccco3)n2)cc1	6	1	-1.7	5.2*	9	11736*	1696	3528*
COC(=O)c1c(-c2cccs2)csc1NC(=O)CN1CCOCC1	4	-2	1.4	28*	6	18224*	1740	10288*
CCc1nnc(NC(=O)c2ccncc2)s1	-4	1	-0.68	2.8*	8	4640	1208	2180
COC(=O)c1ccccc1NC(=O)C1CCCC1	7	-3	0.039	6.6*	16	9916*	1688	3600*
O=c1n(Cc2ccccc2)c2cc(Cl)cnc2n1Cc1ccccc1	7	-12	-0.25	8.1*	-6	9248*	1640	2708
Cc1nc(C(=O)NC2CCOCC2)sc1C1(C)CC(c2cccc([N+](=O)[O-])c2)=NO1 (stereo unspecified)	nt	nt	0.83	nt	nt	nt	nt	nt
CC(=O)N1N=C(c2cccc([N+](=O)[O-])c2)OC1c1ccc(Cl)cc1Cl (stereo unspecified)	nt	nt	0.93	nt	nt	nt	nt	nt
Cc1cc(Nc2ccc(C)c(Br)c2)n2nc(C)nc2n1	3	-7	-1	2.8*	15	7632	1564	2644
CC(C)CCn1c(SCCc2ccccc2)nc2c1c(=O)[nH]c(=O)n2C	4	4	-0.1	-0.54	4	nt	nt	nt
O=C(NCc1ccccc1C(F)(F)F)C1CC(c2ccc(C(F)(F)F)cc2)=NO1 (stereo unspecified)	nt	nt	-0.7	nt	nt	nt	nt	nt
Cc1ccc(-c2noc(CSc3nnc(CCc4ccccc4)n3-c3ccccc3)n2)cc1	1	nt	0.099	nt	nt	nt	nt	nt
COc1ccccc1NC(=O)Cn1cnc2sc(C)c(S(=O)(=O)N3CCCCC3)c2c1=O	3	nt	nt	nt	nt	nt	nt	nt
